In PubChem BioAssay AID588817 (The Scripps Research Institute Molecular Screening Center, 2011):
Active and inactive are the calls of the source.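 Rule for the calls: active = compounds cutting probe labeling of the enzyme in cells by at least 50% at 0.1 µM; inactive = under 50% inhibition at that dose.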

Biological target: Platelet-activating factor acetylhydrolase (Mus musculus) (UniProt Q60963)
Assay: in situ blockade of mouse pPAFAH activity – cell-based, gel-based competitive ABPP, fluorescence, late-stage follow-up (AID 588817)
Details: HEK293T overexpressing mouse pPAFAH, 4 h; at 10 µM (top of the series)
Summary of the method: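 Test system: mouse pPAFAH-transfected 293T cells / Buffer or medium: serum-free medium during compound treatment / Doses: four-point series of 10, 1, 0.1, 0.01 µM final / Times: 4 h compound treatment, 30 min probe labelling, 37 °C / Measured by: gel fluorescence band intensity after SDS-PAGE / Controls: DMSO high control, blank-gel background low control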

Platelet-activating factor acetylhydrolase (Mus musculus), sequence (Q60963 whole entry, looked up): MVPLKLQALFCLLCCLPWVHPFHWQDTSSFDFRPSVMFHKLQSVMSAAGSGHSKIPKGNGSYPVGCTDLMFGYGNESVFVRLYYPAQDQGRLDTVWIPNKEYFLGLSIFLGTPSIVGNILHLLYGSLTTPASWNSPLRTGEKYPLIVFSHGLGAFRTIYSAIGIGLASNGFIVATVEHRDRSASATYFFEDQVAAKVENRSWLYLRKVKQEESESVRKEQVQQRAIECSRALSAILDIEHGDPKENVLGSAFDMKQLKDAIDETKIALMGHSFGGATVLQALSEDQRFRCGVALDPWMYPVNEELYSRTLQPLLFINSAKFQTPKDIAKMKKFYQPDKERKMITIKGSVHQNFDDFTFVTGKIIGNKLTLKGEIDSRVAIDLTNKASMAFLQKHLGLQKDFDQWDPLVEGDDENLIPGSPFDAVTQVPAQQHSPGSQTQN

Cc1cc(N2CCN(C(=O)Oc3ccc(-c4ccccc4)cn3)CC2)c2ccccc2n1
inhibition: 100% (active)
